Results as given in ChEMBL document CHEMBL1135588, “Divalent and trivalent alpha-ketocarboxylic acids as inhibitors of protein tyrosine phosphatases” (J Med Chem, 2002).

Tests used:
[1] = target: T1, Tyrosine-protein phosphatase non-receptor type 1 (Homo sapiens, UniProt P18031); experiment: Concentration required for 50% Inhibition of activity against Protein Tyrosine Phosphatases 1B
T1 sequence (P18031 whole entry): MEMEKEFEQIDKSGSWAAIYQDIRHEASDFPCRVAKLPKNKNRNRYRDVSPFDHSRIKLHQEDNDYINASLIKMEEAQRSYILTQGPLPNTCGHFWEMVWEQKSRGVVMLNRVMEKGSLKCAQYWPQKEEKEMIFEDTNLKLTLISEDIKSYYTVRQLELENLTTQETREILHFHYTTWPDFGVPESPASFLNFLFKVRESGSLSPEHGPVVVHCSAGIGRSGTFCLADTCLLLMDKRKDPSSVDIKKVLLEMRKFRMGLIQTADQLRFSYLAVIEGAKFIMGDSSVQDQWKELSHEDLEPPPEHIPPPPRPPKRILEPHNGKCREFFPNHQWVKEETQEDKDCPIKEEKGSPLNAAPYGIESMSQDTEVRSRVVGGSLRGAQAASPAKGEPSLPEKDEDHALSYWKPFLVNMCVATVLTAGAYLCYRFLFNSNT

[2] = target: Receptor-type tyrosine-protein phosphatase F (Homo sapiens, UniProt P10586); experiment: Concentration required for 50% Inhibition of activity against Protein-tyrosine phosphatase Lar
Sequence of Receptor-type tyrosine-protein phosphatase F (P10586 whole entry): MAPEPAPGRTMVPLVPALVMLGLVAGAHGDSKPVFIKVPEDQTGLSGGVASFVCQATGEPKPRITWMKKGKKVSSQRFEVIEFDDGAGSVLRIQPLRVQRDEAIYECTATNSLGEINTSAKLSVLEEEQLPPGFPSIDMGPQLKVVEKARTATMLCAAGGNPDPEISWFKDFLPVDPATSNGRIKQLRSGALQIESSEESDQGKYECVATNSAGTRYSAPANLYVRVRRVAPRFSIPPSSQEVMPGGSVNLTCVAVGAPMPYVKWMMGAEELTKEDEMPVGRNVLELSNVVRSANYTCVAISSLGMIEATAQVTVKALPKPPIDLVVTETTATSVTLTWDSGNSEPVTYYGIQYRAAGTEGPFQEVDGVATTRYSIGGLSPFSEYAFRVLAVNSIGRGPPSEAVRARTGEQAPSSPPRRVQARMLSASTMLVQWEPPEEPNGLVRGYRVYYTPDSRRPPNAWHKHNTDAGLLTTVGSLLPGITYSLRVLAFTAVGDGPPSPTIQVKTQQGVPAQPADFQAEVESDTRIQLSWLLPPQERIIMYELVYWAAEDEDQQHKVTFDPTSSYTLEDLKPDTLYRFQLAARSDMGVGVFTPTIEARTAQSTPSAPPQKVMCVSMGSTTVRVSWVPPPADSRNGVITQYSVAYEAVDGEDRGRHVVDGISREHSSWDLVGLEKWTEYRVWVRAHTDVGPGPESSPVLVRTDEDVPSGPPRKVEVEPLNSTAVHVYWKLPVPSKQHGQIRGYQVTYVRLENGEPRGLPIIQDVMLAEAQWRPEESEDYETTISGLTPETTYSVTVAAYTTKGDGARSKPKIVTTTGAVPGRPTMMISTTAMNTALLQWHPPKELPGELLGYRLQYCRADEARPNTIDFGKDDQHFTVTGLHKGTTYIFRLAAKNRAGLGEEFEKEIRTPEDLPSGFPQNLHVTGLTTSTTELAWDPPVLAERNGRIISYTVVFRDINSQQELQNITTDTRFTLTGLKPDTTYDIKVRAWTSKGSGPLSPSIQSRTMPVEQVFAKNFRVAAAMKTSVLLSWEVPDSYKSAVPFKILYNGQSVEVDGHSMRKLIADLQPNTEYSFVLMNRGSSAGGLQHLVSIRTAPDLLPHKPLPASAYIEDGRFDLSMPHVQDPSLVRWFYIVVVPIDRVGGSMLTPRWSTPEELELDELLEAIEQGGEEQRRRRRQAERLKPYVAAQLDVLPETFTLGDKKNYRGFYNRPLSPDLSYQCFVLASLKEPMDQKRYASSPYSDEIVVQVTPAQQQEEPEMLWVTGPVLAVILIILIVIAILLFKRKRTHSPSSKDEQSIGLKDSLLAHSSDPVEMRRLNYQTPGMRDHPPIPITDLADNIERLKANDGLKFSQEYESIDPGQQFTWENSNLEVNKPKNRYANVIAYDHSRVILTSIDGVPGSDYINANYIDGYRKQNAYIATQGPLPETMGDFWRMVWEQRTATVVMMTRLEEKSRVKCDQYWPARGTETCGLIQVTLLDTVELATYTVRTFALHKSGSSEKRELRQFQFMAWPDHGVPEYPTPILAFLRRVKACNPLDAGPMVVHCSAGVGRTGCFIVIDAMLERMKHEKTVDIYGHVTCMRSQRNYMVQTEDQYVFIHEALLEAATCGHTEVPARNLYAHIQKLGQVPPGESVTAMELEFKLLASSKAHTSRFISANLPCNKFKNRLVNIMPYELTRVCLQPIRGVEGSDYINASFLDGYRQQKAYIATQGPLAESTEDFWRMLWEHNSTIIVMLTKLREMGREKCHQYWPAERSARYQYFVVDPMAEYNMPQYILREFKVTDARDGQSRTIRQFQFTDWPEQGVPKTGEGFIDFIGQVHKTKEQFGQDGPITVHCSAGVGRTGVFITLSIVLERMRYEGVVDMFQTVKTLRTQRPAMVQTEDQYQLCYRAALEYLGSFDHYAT
Method in brief: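 Yersinia PTPase and LAR, commercial enzymes. p-NPP at 2.5 mM; 1 mM EDTA, 100 mM NaCl, 100 mM acetate pH 5.5, 10% DMSO, 25 °C. Initial rates taken from hydrolysis followed at 420 nm, 10–120 s after mixing. IC50 obtained by Dixon analysis.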

Work on O=C(O)C(=O)c1ccc(OCc2cccc(COc3ccc(C(=O)C(=O)O)cc3)c2)cc1 yielded an IC50 [1] of 53 µM and an IC50 [2] of 120 µM.

O=C(O)C(=O)c1ccc(OCc2ccccc2COc2ccc(C(=O)C(=O)O)cc2)cc1 was tested, and the IC50 [1] was 19 µM and the IC50 [2] was 120 µM.

O=C(O)C(=O)c1ccc(OCc2cc(COc3ccc(C(=O)C(=O)O)cc3)cc(COc3ccc(C(=O)C(=O)O)cc3)c2)cc1 gave an IC50 [1] of 13 µM and an IC50 [2] of 41 µM.

O=C(O)C(=O)c1ccc(O)cc1 showed an IC50 [2] of 2300 µM.

O=C(O)C(=O)c1ccc(OCc2ccc(COc3ccc(C(=O)C(=O)O)cc3)cc2)cc1 showed an IC50 [1] of 2.7 µM and an IC50 [2] of 250 µM.
